Entries after “also recorded” stand apart in the source; their conditions may differ.
Columns and labels:
recombinant human TDP2 = biological target: T1, recombinant human TDP2 (Homo sapiens, UniProt O95551); test: Recombinant TDP2 assay; format: biochemical; conditions: inactive, i.e. IC50 >111 μM
T1 sequence (O95551 1-362): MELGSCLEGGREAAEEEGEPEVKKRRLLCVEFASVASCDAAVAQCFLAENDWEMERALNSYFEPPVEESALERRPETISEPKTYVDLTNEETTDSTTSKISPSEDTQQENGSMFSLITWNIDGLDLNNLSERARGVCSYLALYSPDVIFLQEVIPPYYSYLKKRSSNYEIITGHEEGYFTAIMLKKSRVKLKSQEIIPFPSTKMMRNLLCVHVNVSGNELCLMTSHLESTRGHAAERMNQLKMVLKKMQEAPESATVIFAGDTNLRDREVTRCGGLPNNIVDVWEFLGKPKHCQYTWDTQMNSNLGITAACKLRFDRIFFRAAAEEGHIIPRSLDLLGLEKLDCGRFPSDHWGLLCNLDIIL

TOP1 [1] = biological target: T2, TOP1 (Homo sapiens, UniProt P11387); test: TOP1-mediated relaxation assay; format: biochemical; conditions: 25 μM concentration
T2 sequence (P11387 1-765): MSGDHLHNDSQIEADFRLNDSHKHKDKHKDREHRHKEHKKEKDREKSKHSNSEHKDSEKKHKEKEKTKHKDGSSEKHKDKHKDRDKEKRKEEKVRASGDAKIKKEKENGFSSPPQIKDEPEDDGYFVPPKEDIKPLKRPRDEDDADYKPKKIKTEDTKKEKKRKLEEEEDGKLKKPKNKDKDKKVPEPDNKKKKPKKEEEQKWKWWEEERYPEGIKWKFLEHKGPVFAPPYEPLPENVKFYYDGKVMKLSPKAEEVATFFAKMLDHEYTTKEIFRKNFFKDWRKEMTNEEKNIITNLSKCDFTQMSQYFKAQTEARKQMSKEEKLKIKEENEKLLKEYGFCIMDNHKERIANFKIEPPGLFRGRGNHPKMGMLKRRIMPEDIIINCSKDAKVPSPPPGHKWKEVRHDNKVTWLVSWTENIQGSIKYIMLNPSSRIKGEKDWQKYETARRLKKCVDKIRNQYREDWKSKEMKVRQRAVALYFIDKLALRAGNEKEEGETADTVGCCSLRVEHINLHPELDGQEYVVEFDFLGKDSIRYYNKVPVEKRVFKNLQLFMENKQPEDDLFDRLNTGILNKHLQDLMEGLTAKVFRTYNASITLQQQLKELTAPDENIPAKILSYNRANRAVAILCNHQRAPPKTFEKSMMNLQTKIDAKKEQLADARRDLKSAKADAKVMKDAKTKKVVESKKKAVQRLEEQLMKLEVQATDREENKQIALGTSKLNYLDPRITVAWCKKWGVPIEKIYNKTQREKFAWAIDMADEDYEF

TOP2 = test: TOP2-mediated relaxation assay; format: biochemical; conditions: 25 μM concentration
TOP1 [2] = biological target: T2, TOP1; test: TOP1-mediated DNA cleavage assay; format: biochemical; conditions: up to 100 μM
recombinant TDP1 = recombinant TDP1 (Homo sapiens, UniProt Q9NUW8); test: Recombinant TDP1 assay; format: biochemical; conditions: highest concentration tested 111 μM
Chain of recombinant TDP1 (Q9NUW8 whole entry, species assumed): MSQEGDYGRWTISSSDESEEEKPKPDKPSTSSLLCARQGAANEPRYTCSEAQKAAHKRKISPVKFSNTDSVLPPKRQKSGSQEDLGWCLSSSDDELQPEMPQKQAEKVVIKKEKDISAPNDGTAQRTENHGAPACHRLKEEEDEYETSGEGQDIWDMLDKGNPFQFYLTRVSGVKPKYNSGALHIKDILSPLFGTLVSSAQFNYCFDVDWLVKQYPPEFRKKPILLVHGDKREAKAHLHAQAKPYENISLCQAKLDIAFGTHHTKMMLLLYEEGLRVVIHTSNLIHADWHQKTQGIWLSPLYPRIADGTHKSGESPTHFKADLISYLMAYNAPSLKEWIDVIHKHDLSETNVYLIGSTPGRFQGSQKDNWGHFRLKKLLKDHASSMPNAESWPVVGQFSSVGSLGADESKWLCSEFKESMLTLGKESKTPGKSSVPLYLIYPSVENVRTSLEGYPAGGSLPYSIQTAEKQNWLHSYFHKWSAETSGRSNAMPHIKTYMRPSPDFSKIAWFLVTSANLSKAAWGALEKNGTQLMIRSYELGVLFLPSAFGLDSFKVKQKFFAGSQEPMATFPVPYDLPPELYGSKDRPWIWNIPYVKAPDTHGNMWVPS
Summary of the method: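 Test compound was run as six or eight three-fold dilutions from 111 μM down to 0.46 μM or 0.051 μM against recombinant TDP1. Reactions were stopped with 1 volume of gel loading buffer (99.5% formamide, 5 mM EDTA, xylene cyanol, bromophenol blue) and resolved by 16% denaturing PAGE. Dried gels were phosphorimaged and quantified by densitometry.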

[3] = biological target: TOP2-DNA covalent cleavage complexes (TOP2cc) in CCRF-CEM cells (Homo sapiens, UniProt P11388); test: In vivo complex of enzyme; format: cell-based; conditions: 2 h treatment, up to 50 μM
Chain of TOP2-DNA covalent cleavage complexes (TOP2cc) in CCRF-CEM cells (P11388 whole entry, one chain of several): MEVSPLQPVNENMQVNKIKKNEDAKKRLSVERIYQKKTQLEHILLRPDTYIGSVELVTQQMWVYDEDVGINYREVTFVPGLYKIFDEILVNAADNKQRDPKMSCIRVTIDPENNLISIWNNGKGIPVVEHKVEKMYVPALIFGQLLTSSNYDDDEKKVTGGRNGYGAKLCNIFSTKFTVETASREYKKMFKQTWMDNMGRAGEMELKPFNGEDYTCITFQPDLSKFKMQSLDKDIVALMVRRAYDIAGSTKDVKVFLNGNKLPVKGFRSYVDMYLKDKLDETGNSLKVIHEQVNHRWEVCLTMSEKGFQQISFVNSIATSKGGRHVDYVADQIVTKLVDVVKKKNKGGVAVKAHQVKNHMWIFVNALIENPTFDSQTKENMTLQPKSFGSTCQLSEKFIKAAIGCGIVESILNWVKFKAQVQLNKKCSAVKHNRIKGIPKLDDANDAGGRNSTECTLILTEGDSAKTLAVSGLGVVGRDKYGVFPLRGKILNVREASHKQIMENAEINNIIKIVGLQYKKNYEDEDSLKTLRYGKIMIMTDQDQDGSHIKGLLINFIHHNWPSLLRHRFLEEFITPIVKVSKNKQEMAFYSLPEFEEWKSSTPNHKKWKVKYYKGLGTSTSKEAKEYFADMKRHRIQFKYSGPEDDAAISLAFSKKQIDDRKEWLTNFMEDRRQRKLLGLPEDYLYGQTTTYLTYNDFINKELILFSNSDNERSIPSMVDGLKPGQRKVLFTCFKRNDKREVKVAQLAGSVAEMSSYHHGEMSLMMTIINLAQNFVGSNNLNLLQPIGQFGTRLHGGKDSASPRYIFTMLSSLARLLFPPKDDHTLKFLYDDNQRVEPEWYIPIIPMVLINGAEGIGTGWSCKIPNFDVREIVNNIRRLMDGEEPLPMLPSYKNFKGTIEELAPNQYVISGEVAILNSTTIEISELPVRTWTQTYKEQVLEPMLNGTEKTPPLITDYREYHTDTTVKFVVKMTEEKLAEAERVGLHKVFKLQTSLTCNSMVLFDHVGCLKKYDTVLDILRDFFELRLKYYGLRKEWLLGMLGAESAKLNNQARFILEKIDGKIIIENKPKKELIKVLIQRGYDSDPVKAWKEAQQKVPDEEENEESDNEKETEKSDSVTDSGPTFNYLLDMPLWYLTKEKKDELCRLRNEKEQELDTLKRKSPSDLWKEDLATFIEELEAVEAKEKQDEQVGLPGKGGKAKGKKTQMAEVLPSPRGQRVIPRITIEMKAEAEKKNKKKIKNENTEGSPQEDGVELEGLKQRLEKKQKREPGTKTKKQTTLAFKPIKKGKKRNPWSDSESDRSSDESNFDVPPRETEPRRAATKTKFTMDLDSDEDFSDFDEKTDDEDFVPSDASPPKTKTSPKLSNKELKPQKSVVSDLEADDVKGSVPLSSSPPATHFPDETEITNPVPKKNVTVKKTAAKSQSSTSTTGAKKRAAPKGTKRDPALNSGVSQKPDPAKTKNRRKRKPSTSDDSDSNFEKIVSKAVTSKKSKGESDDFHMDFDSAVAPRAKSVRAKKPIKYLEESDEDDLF
Summary of the method: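 CCRF-CEM cells (60 × 10^5) exposed to test compound for 2 h, then lysed with 1% Sarkosyl. DNA was isolated, and TOP2–DNA covalent complexes were detected by Western slot blot using a mouse anti-human TOP2α antibody.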

TDP2 inhibitory activity (in words) (recombinant human TDP2) | TDP1 inhibition (in words) (recombinant TDP1) | Structure (SMILES) | TOP1 relaxing activity inhibition (in words) (TOP1 [1]) | TOP2 relaxing activity inhibition (in words) (TOP2) | other results
inactive |  | Cc1oc2c(c1C(=O)Oc1ccc3ccccc3c1)C(=O)c1ncccc1C2=O [Compound 40, 2-Naphthalenyl 2-methyl-4,9-dioxo-4,9-dihydrofuro[2,3-g]quinoline-3-carboxylate] |  |  | 
inactive |  | Cc1oc2c(c1C(=O)Oc1ccc(C(=O)c3ccccc3)cc1)C(=O)c1ncccc1C2=O [Compound 46, 4-Benzoylphenyl 2-methyl-4,9-dioxo-4,9-dihydrofuro[2,3-g]quinoline-3-carboxylate] |  |  | 
inactive |  | Cc1oc2c(c1C(=O)Oc1ccc3c(c1)OCO3)C(=O)c1ncccc1C2=O [Compound 49, Benzo[d][1,3]dioxol-5-yl 2-methyl-4,9-dioxo-4,9-dihydrofuro[2,3-g]quinoline-3-carboxylate] |  |  | 

The remaining lines, values behind:

Structure (SMILES) | TDP2 inhibitory activity (in words) (recombinant human TDP2) | TDP1 inhibition (in words) (recombinant TDP1) | TOP1 relaxing activity inhibition (in words) (TOP1 [1]) | TOP2 relaxing activity inhibition (in words) (TOP2) | other results
CCOC(=O)c1n[nH]c2c1C(=O)c1cccnc1C2=O [Compound 76, Ethyl 4,9-dioxo-4,9-dihydro-1H-pyrazolo[4,3-g]quinoline-3-carboxylate] | inactive |  |  |  | 
CCOC(=O)c1n[nH]c2c1C(=O)c1ncccc1C2=O [Compound 75, Ethyl 4,9-dioxo-4,9-dihydro-1H-pyrazolo[3,4-g]quinoline-3-carboxylate] | inactive |  |  |  | 
CCOC(=O)c1noc2c1C(=O)c1ncccc1C2=O [Compound 73, Ethyl 4,9-dioxo-4,9-dihydroisoxazolo[5,4-g]quinoline-3-carboxylate] |  | no activity | do not have inhibitory potency; also recorded: no activity | do not have inhibitory potency; also recorded: no activity | TOP1-mediated DNA cleavage, formation of covalent TOP1-DNA complex (in words) (TOP1 [2]): do not have inhibitory potency
CCOC(=O)c1c(C)[nH]c2c1C(=O)c1cccnc1C2=O [Compound 70, ethyl 2-methyl-4,9-dioxo-4,9-dihydro-1H-pyrrolo[3,2-g]quinoline-3-carboxylate] | inactive |  |  |  | 
CCOC(=O)c1noc2c1C(=O)c1cccnc1C2=O [Compound 74, Ethyl 4,9-dioxo-4,9-dihydroisoxazolo[4,5-g]quinoline-3-carboxylate] |  | no activity | do not have inhibitory potency; also recorded: no activity | do not have inhibitory potency; also recorded: no activity | Induction of TOP2cc formation (ICE assay, in words) [3]: unable to induce the formation of TOP2cc; TOP1-mediated DNA cleavage, formation of covalent TOP1-DNA complex (in words) (TOP1 [2]): do not have inhibitory potency
CCOC(=O)c1c2c(n(C)c1C)C(=O)c1ncccc1C2=O [Compound 72, ethyl 1,2-dimethyl-4,9-dioxo-4,9-dihydro-1H-pyrrolo[3,2-g]quinoline-3-carboxylate] | inactive |  |  |  | 
CCOC(=O)c1c(C)oc2c1C(=O)c1ncccc1C2=O [Compound 1, Ethyl 2-methyl-4,9-dioxo-4,9-dihydrofuro[2,3-g]quinoline-3-carboxylate] |  | did not inhibit | did not inhibit | did not inhibit | 
